NOD2 RIPK2 PPI = NOD2-RIPK2 binding disruptors in cells, primary screen, fluorescence, CHO cells, BLA complementation; Receptor-interacting serine/threonine-protein kinase 2 (Homo sapiens), O43353; CCF4 ratio; inhibition, % at 4.98 µM; 0.38% of 360,000 active; AID 624267, 2012; in the data active = inhibition above about 21%
UPR CHOP act = activators of apoptotic CHOP UPR arm, primary screen, cell-based, CHO-CHOP luciferase reporter, luminescence, uHTS; activation, % at 10 µM; 0.34% of 330,000 active; UPR activation; percent of tunicamycin response over DMSO baseline;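 active = at 10 µM dose, activation of 40% or more, normalized to positive control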
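Material: CHO-CHOP cells, stable luciferase reporter of PERK-eIF2a-CHOP signalling; quantity: 500 reporter cells seeded per well; buffer or medium: F12 medium containing 10% fetal bovine serum; compound: one dose, 10 µM in 0.5% DMSO; incubation: 6 h compound treatment, 37 °C; measured by: Steady-Glo luciferase luminescence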
CHOP inhibitor = inhibitors of CHOP promoter induction, primary screen, cell-based, unfolded protein response, luciferase reporter; 3.8% of 220,000 active; inhibition, % at 10 µM; CHO-K1 CHOP-promoter luciferase, tunicamycin-induced, 15-18 h; AID 2732, 2010;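 active = compounds that reduced the stress-induced luciferase reporter signal by more than about 70% of percent inhibition, limit read from the data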
XBP1 UPR activ = activators of adaptive XBP1 UPR arm, primary screen, cell-based, CHO-XBP1 luciferase reporter, luminescence, uHTS. IRE1-XBP1 UPR activation; percent of tunicamycin response, DMSO as zero. activation, % at 20 µM. 0.33% of 330,000 active;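 active = versus positive control, 20 µM dose yields 30% or more activation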
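incubation = overnight seeding at 37 °C, 6 h compound treatment at 37 °C | assay system = CHO-XBP1 cells stably carrying IRE1-XBP1-driven luciferase reporter | input = 1000 cells per well | detection = luciferase luminescence | dosing = single point, 20 µM final compound, 1% DMSO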
TLR4-MyD88 BLA = inhibitors of TLR4-MyD88 association in cells, primary screen, cell-based, HeLa CL3-4, BLA complementation, FRET ratio. 0.18% of 200,000 active. Toll-like receptor 4 (Homo sapiens) + Myeloid differentiation primary response protein …. HeLa CL3-4 TLR4/MyD88 BLA complementation. AID 861, 2007. inhibition, % at 8.4 µM; in the data active = inhibition above about 25%
Target sequence (O00206 whole entry, looked up): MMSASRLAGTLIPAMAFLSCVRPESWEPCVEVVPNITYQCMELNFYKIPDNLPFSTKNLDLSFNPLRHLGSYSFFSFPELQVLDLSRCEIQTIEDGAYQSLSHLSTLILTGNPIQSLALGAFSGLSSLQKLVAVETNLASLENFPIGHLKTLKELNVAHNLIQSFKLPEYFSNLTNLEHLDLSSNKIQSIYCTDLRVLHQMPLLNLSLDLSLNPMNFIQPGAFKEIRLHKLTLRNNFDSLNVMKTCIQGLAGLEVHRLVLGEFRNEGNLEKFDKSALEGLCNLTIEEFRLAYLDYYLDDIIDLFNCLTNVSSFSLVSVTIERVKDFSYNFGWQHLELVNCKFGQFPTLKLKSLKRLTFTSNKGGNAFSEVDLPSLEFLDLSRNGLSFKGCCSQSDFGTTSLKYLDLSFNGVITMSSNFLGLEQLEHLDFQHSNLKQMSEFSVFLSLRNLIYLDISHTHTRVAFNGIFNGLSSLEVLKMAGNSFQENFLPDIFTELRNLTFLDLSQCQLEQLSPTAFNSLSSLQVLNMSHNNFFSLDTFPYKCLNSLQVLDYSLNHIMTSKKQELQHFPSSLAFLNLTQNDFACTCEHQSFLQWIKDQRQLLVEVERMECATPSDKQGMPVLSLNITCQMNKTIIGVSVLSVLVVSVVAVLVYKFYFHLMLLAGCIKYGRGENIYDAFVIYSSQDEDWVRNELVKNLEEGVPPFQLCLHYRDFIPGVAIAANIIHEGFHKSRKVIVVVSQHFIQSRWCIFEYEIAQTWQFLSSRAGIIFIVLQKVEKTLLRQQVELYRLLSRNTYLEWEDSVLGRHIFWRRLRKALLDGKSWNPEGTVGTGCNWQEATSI
Target sequence (Q99836 whole entry, looked up): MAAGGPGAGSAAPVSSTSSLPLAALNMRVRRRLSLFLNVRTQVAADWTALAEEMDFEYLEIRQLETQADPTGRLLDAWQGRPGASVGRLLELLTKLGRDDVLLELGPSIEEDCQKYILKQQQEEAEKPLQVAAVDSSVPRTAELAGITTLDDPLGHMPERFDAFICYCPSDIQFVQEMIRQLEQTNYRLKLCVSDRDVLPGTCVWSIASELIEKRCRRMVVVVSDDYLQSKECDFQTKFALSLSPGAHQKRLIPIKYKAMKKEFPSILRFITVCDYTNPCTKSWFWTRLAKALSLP
TLR9-MyD88 block = inhibitors of TLR9-MyD88 association in cells, primary screen, cell-based, CHO, BLA complementation, fluorescence; AID 504734, 2011; inhibition, % at 4.98 µM; 0.21% of 340,000 active; CCF4 FRET ratio;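 active = inhibition above the mean over all tested compounds plus 3 SD, cut at about 21% in these data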
Of the large screens only hits and unclear results are named; the others gave an inactive call. This excerpt belongs to a sample that is enriched for hits.

O=C(Nc1nnc(-c2cccs2)o1)c1cccc(Oc2ccccc2)c1	CHOP inhibitor 84
O=C(O)c1ccc(/C=C/c2nc3ccccc3c(=O)[nH]2)cc1	none (no result: CHOP inhibitor, TLR4-MyD88 BLA)
CCOC(=O)c1c(NC(=O)COC)sc2c1CCCC2	CHOP inhibitor 86
CC(Cc1ccccc1)N1CCCC1=O (stereo not drawn)	none (no result: UPR CHOP act, CHOP inhibitor, XBP1 UPR activ, TLR4-MyD88 BLA)
CCC(=O)N=c1sc2cc(F)cc(F)c2n1C	none (no result: CHOP inhibitor)
CC(C)(C)c1cc(=O)n(-c2ccccc2)[nH]1	CHOP inhibitor 70 (no result: UPR CHOP act, XBP1 UPR activ)
COc1cccc2c1OCC(C(=O)Nc1nccs1)=C2	none (no result: CHOP inhibitor, TLR4-MyD88 BLA)
COCCNC(=O)COc1cccc2c1OC(C)(C)C2	none
Cc1ccccc1CS(=O)(=O)Cc1ccc(C(=O)NCCCN2CCCC2=O)o1	CHOP inhibitor 73
CC(C)OC(=O)c1cccnc1N1CCN(c2ccc(F)cc2)CC1	CHOP inhibitor 78
Cc1ccc(-c2nc(CSCC(=O)NCCCN3CCOCC3)c(C)o2)cc1	none
CCOC(=O)NC(=O)/C(N=Nc1cc(C)cc(C)c1)=C(\C)O	none
O=C(CNC(=O)CNC(=O)c1ccc(Cl)cc1Cl)NCc1cccc(Cl)c1	none (no result: CHOP inhibitor, TLR4-MyD88 BLA)
CCC(=O)N1CCCC(C)(C(=O)NS(=O)(=O)c2ccccc2Cl)C1 (stereo not drawn)	none (no result: UPR CHOP act, CHOP inhibitor, XBP1 UPR activ, TLR4-MyD88 BLA, TLR9-MyD88 block)
COc1ccc2[nH]c(C)c(CCN(Cc3cccs3)C(=S)Nc3ccc(F)cc3)c2c1	CHOP inhibitor 78
CCOC(=O)NC(NCc1ccccc1Cl)(C(F)(F)F)C(F)(F)F	CHOP inhibitor 95
O=C(O)C1C2CCC(O2)C1C(=O)Nc1ccccc1Br (stereo not drawn)	none (no result: CHOP inhibitor, TLR4-MyD88 BLA)
CCOc1ccc(N2C(=O)CC(SC(=NC)Nc3ccc4c(c3)OCO4)C2=O)cc1 (stereo not drawn)	CHOP inhibitor 73
Cc1nn(S(=O)(=O)c2ccccc2)c(C)c1Sc1ccc([N+](=O)[O-])cc1	CHOP inhibitor 80.2
Cc1ccc(-c2ccc(/C=N/N3C(=O)C4C5C=CC(CC5)C4C3=O)o2)c([N+](=O)[O-])c1 (stereo not drawn)	CHOP inhibitor 89
CCOC(=O)c1cc2c3ccccc3n(CC)c2nc1N	CHOP inhibitor 73
CCC(C)(C)n1nnnc1C(c1ccc2ncccc2c1)N1CCN2CCCC2C1 (stereo not drawn)	none
COc1ccc(C=O)cc1COc1c(F)c(F)cc(F)c1F	none
O=C(c1ccc(CNc2c(NC3CCCCC3)c(=O)c2=O)cc1)N1CCc2ccccc21	CHOP inhibitor 73 (no result: UPR CHOP act, XBP1 UPR activ)
Cc1cc(Cl)ccc1OCCCC(=O)N/N=C/c1cccc([N+](=O)[O-])c1	CHOP inhibitor 88
C=CCOc1nc2c(c(=O)n(C)c(=O)n2C)n1Cc1ccc(Cl)cc1	CHOP inhibitor 82
CCOC(=O)c1cc2sccc2n1CC(=O)N1CCc2ccccc21	CHOP inhibitor 74
Cc1ccc2c(c1)[nH]c1c(=O)n(CCN3CCNCC3)cnc12	none (no result: UPR CHOP act, XBP1 UPR activ)
Cc1cc(C(=O)N2CCCC(N3CCN(c4ccccc4C)CC3)C2)no1 (stereo not drawn)	none (no result: UPR CHOP act, CHOP inhibitor, XBP1 UPR activ, TLR4-MyD88 BLA)
CCc1cccc2c(C(=O)COC(=O)c3ccc([N+](=O)[O-])s3)c[nH]c12	CHOP inhibitor 73
CCC(=O)N1CCN(c2ccc(NC(=O)c3cc4ccccc4o3)cc2Cl)CC1	none (no result: CHOP inhibitor)
CCc1ccc(C(=O)CSc2nc3ccccc3c(=O)[nH]2)cc1	CHOP inhibitor 95
CCCOn1c(OCC(C)C)nc2ccccc2c1=O	CHOP inhibitor 73
CCOc1ccccc1C1C(C#N)=C(SCC(=O)OC)NC(=O)C1C(=O)OC (stereo not drawn)	CHOP inhibitor 80
COc1ccc(C(=O)Nc2ccc(Oc3nc(C)nc4sc(-c5ccccc5)cc34)cc2)cc1OC	CHOP inhibitor 81
CCOC(=O)c1c(NC(=O)CSc2c[nH]c3ccccc23)sc2c1CCC2	none
COc1ccc(-c2[nH]ncc2-c2ccc(Cl)cc2)c(O)c1	CHOP inhibitor 86
Cc1ccc(CNC(=O)Cc2csc(Nc3nc(=S)[nH]c4ccccc34)n2)cc1	none (no result: NOD2 RIPK2 PPI, TLR9-MyD88 block)
N/C(Cc1ccc(Cl)cc1)=N\OC(=O)Cc1ccc([N+](=O)[O-])cc1	none
CCOc1ccccc1N1CCN(C(=O)/C=C/c2cccc([N+](=O)[O-])c2)CC1	none
Cc1cccc(-n2ncc3c(N4CCC5(CC4)OCCO5)ncnc32)c1	none (no result: TLR4-MyD88 BLA)
CCCCCCCCNC(=O)/C(C#N)=C/c1ccc2c(c1)OCCO2	none
COc1cccc(N2CCN(c3ccc(S(=O)(=O)N4CCN(C)CC4)cc3[N+](=O)[O-])CC2)c1	none (no result: CHOP inhibitor, TLR4-MyD88 BLA)
CCOC(=O)C1CCN(CC(O)COc2ccc(C(C)(C)C)cc2)CC1 (stereo not drawn)	none
Cc1ccc(Nc2c(-c3ccccn3)nc3ccc(C)cn23)cc1	CHOP inhibitor 80
CC(C)c1nc(SCC(=O)Nc2cccc(C(F)(F)F)c2)c2c(=O)n(C)c(=O)n(C)c2n1	CHOP inhibitor 70
Cc1ccc(-n2nnnc2SC(C(=O)c2c[nH]c3ccccc23)c2ccccc2)cc1 (stereo not drawn)	CHOP inhibitor 72
CC(C/C=N/NC(=O)COc1cc(Cl)ccc1Cl)c1ccccc1 (stereo not drawn)	CHOP inhibitor 79
Cc1ccccc1NC(=O)CSc1nc(COc2ccccc2)nc2ccccc12	none
O=[N+]([O-])/C=C/c1cn(Cc2ccc(F)cc2)c2ccccc12	CHOP inhibitor 93
Cc1ccccc1OCC(O)Cn1c2ccccc2c2ccccc21 (stereo not drawn)	CHOP inhibitor 90
Cc1nc(Nc2ccccc2)[nH]c(=O)c1CCC(C)C	CHOP inhibitor 89
CCN(CC)C(=O)C1=C(C)N(CCCOC)C(=O)C(CC(=O)NCCN2CCOCC2)C1 (stereo not drawn)	none (no result: UPR CHOP act, CHOP inhibitor, XBP1 UPR activ, TLR4-MyD88 BLA)
COC1=CC(=O)OC(c2cccc([N+](=O)[O-])c2)C1 (stereo not drawn)	none (no result: UPR CHOP act, CHOP inhibitor, XBP1 UPR activ, TLR4-MyD88 BLA, TLR9-MyD88 block)
O=C(/C=C/c1ccc(Cl)cc1Cl)N(Cc1ccc(Cl)cc1)C1CCS(=O)(=O)C1 (stereo not drawn)	CHOP inhibitor 79
Cc1ccc(-c2cc(-c3ccco3)c3c(N)c(C(=O)NN)oc3n2)cc1	none (no result: TLR4-MyD88 BLA)
Clc1ccc(-c2nnc(-c3ccccc3)nc2-c2c[nH]c3ccccc23)cc1	CHOP inhibitor 85
CCCCOc1ccc(Br)cc1CSC(=N)N	CHOP inhibitor 76 (no result: UPR CHOP act, XBP1 UPR activ)
CC(C)Nc1nc(Oc2ccc(Cl)cc2Cl)cc(C(F)(F)F)n1	none
CCCCN(C)CCNC(=O)CCn1nc(-c2ccc(C)cc2)ccc1=O	none (no result: CHOP inhibitor, TLR4-MyD88 BLA)
Cc1cc(C)n2c(Nc3ccc4c(c3)OCCO4)c(-c3ccccn3)nc2n1	none (no result: UPR CHOP act, CHOP inhibitor, XBP1 UPR activ, TLR4-MyD88 BLA, TLR9-MyD88 block)
O=C(CCc1ccc(S(=O)(=O)N2CCOCC2)cc1)N1CCc2ccccc2C1	none

High-throughput results: PubChem, several laboratories
